Common to all, as to format: functional
The test system of one assay is Staphylococcus aureus. The assay can be described thus: Antibacterial activity against Staphylococcus aureus ATCC 25923 after 24 hrs by MTT assay. The following applies: ATCC 25923, 24 h. The method, boiled down:
(§1)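 Broth microdilution. Inocula were grown in Mueller-Hinton broth from subcultures on nutrient agar (37 °C, 48 h) and set to McFarland 0.5. Compounds in DMSO were diluted with water, then two-fold serially from 3.91 to 250 µg/mL. Gentamicin and tetracycline served as positive controls and DMSO as negative. Plates ran 37 °C for 24 h, then MTT (0.2 mg/mL) for 30 min. MIC was the lowest concentration preventing the yellow-to-purple change.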

For another assay, the system named is Streptococcus pyogenes. The assay can be described thus: Antibacterial activity against Streptococcus pyogenes ATCC 19615 after 24 hrs by MTT assay. The conditions noted are these: ATCC 19615, 24 h. The method, boiled down:
as §1

The next assay concerns Haemophilus influenzae. The assay can be described thus: Antibacterial activity against Haemophilus influenzae ATCC 10211 after 24 hrs by MTT assay. The method in brief: as §1
The test system of another assay is Candida albicans. The assay can be described thus: Antifungal activity against Candida albicans ATCC 10231 after 24 hrs by MTT assay. The following applies: ATCC 10231, 24 h. The method in brief: as §1
The subject of assay [1] is Mycobacterium tuberculosis. The assay can be described thus: Antibacterial activity against Mycobacterium tuberculosis H37Rv ATCC 27294 after 5 days by MTT assay. The following applies: H37Rv ATCC 27294, 120 h. The method, boiled down:
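Inoculum from log-phase culture in Middlebrook 7H9 with ADC, set to McFarland no. 1 (approximately 3×10^7 CFU/mL), then diluted 1:20 in 7H9-OADC. Compounds in DMSO/water, two-fold series 3.91–250 μg/mL, tested in triplicate. Isoniazid positive control, drug-free growth wells. Incubated 37 °C, 8% CO₂. MTT–Tween 80 added to a control well; once purple, added to all wells. MIC read next day.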

≈ marks a conversion by molar mass, not a printed value. Bounds are passed on as bounds.

The values that follow come from ChEMBL document CHEMBL1817667, “Synthesis and antimicrobial properties of some new thiazolyl coumarin derivatives” (2011).

Turning to `O=c1oc2ccccc2cc1-c1csc(N/N=C\c2cccc(O)c2)n1`, the MIC against Staphylococcus aureus was determined as 172 µM (≈ 62.5 µg/mL); in the assay on Streptococcus pyogenes, 344 µM (≈ 125 µg/mL); in the assay with Haemophilus influenzae (ATCC 10211, 24 h), 172 µM (≈ 62.5 µg/mL); against Candida albicans, 172 µM (≈ 62.5 µg/mL); in assay [1] it was 172 µM (≈ 62.5 µg/mL).
Take `CN(C)[C@@H]1C(O)=C(C(N)=O)C(=O)[C@@]2(O)C(O)=C3C(=O)c4c(O)cccc4[C@@](C)(O)[C@H]3C[C@@H]12` [TETRACYCLINE]: the MIC turned out to be 70 µM (≈ 31.1 µg/mL) with Staphylococcus aureus; 14 µM (≈ 6.22 µg/mL) with Streptococcus pyogenes; 35 µM (≈ 15.6 µg/mL) in the assay with Haemophilus influenzae (ATCC 10211, 24 h).
As for `O=c1oc2ccccc2cc1-c1csc(N/N=C\c2ccc(O)cc2)n1`, the MIC against Staphylococcus aureus came to 344 µM (≈ 125 µg/mL); with Streptococcus pyogenes, 172 µM (≈ 62.5 µg/mL); with Haemophilus influenzae (ATCC 10211, 24 h) it was 344 µM (≈ 125 µg/mL); in the assay with Candida albicans, 172 µM (≈ 62.5 µg/mL); in assay [1], 344 µM (≈ 125 µg/mL).
For the molecule `COc1cccc(/C=N\Nc2nc(-c3cc4ccccc4oc3=O)cs2)c1O`, the MIC against Staphylococcus aureus turned out to be 159 µM (≈ 62.6 µg/mL); against Streptococcus pyogenes, 159 µM (≈ 62.6 µg/mL); against Haemophilus influenzae (ATCC 10211, 24 h), 79 µM (≈ 31.1 µg/mL); with Candida albicans, 79 µM (≈ 31.1 µg/mL); in assay [1], 79 µM (≈ 31.1 µg/mL).
As for `O=c1oc2ccccc2cc1-c1csc(N/N=C\c2c(O)ccc3ccccc23)n1`, the MIC in the assay with Staphylococcus aureus is 75 µM (≈ 31 µg/mL); in the assay with Streptococcus pyogenes it was 75 µM (≈ 31 µg/mL); in the assay on Haemophilus influenzae (ATCC 10211, 24 h), 151 µM (≈ 62.4 µg/mL); with Candida albicans, 151 µM (≈ 62.4 µg/mL); in assay [1] it was 75 µM (≈ 31 µg/mL).
In the case of `C/C(=N/Nc1nc(-c2cc3ccccc3oc2=O)cs1)c1cc2cc(Br)ccc2oc1=O`, the MIC turned out to be 62 µM (≈ 31.5 µg/mL) in the assay with Staphylococcus aureus; 62 µM (≈ 31.5 µg/mL) against Streptococcus pyogenes; 15 µM (≈ 7.63 µg/mL) against Haemophilus influenzae (ATCC 10211, 24 h); 31 µM (≈ 15.8 µg/mL) with Candida albicans; 15 µM (≈ 7.63 µg/mL) in assay [1].
GENTAMICIN yielded an MIC against Haemophilus influenzae of 13 µM.
`O=c1oc2ccccc2cc1-c1csc(N/N=C\c2ccc(O)cc2O)n1`: the MIC in the assay on Staphylococcus aureus was 82 µM (≈ 31.1 µg/mL); in the assay on Streptococcus pyogenes, 329 µM (≈ 125 µg/mL); against Haemophilus influenzae (ATCC 10211, 24 h) it was 329 µM (≈ 125 µg/mL); against Candida albicans it was 165 µM (≈ 62.6 µg/mL); in assay [1], 329 µM (≈ 125 µg/mL).
As to `O=c1oc2ccccc2cc1-c1csc(N/N=C\c2cccc3ccccc23)n1`, the MIC is 157 µM (≈ 62.4 µg/mL) against Staphylococcus aureus; 314 µM (≈ 125 µg/mL) against Streptococcus pyogenes; 314 µM (≈ 125 µg/mL) with Haemophilus influenzae (ATCC 10211, 24 h); 157 µM (≈ 62.4 µg/mL) against Candida albicans; 157 µM (≈ 62.4 µg/mL) in assay [1].
On to `O=c1oc2ccccc2cc1-c1csc(N/N=C\c2cc(Br)ccc2O)n1`, for which the MIC in the assay on Staphylococcus aureus is 35 µM (≈ 15.5 µg/mL); against Streptococcus pyogenes, 17 µM (≈ 7.52 µg/mL); against Haemophilus influenzae (ATCC 10211, 24 h), 17 µM (≈ 7.52 µg/mL); with Candida albicans, 35 µM (≈ 15.5 µg/mL); in assay [1], 17 µM (≈ 7.52 µg/mL).
Molecule `OC(Cn1cncn1)(Cn1cncn1)c1ccc(F)cc1F` [FLUCONAZOLE] registered an MIC in the assay with Candida albicans of 10 µM (≈ 3.06 µg/mL).
Consider `O=c1oc2ccccc2cc1-c1csc(N/N=C\c2ccccc2O)n1`, for which the MIC against Staphylococcus aureus is 172 µM (≈ 62.5 µg/mL); in the assay on Streptococcus pyogenes, 344 µM (≈ 125 µg/mL); with Haemophilus influenzae (ATCC 10211, 24 h), 43 µM (≈ 15.6 µg/mL); in the assay with Candida albicans, 86 µM (≈ 31.3 µg/mL); in assay [1] it was 43 µM (≈ 15.6 µg/mL).
Turning to `NNC(=O)c1ccncc1` [ISONIAZID], the MIC in assay [1] was 1.3 µM (≈ 0.178 µg/mL).
As for `C/C(=N\Nc1nc(-c2cc3ccccc3oc2=O)cs1)c1ccc(O)cc1`, the MIC is 165 µM (≈ 62.3 µg/mL) in the assay on Staphylococcus aureus; 165 µM (≈ 62.3 µg/mL) against Streptococcus pyogenes; 331 µM (≈ 125 µg/mL) in the assay on Haemophilus influenzae (ATCC 10211, 24 h); 331 µM (≈ 125 µg/mL) against Candida albicans; above 663 µM in assay [1].
As to `O=c1oc2ccccc2cc1-c1csc(NN=C(c2ccccc2)c2ccccc2)n1`, the MIC with Staphylococcus aureus stood at 295 µM (≈ 125 µg/mL); against Streptococcus pyogenes it was 295 µM (≈ 125 µg/mL); in the assay on Haemophilus influenzae (ATCC 10211, 24 h) it was 147 µM (≈ 62.3 µg/mL); in the assay with Candida albicans, 147 µM (≈ 62.3 µg/mL); in assay [1], 147 µM (≈ 62.3 µg/mL).
Consider `C/C(=N/Nc1nc(-c2cc3ccccc3oc2=O)cs1)c1cc2ccc(O)cc2oc1=O`, for which the MIC is 17 µM (≈ 7.57 µg/mL) with Staphylococcus aureus; 72 µM (≈ 32.1 µg/mL) in the assay with Streptococcus pyogenes; 35 µM (≈ 15.6 µg/mL) with Haemophilus influenzae (ATCC 10211, 24 h); 140 µM (≈ 62.4 µg/mL) in the assay with Candida albicans; 17 µM (≈ 7.57 µg/mL) in assay [1].
